According to ChEMBL document CHEMBL4118021, “Studies of TAK1-centered polypharmacology with novel covalent TAK1 inhibitors” (Bioorg Med Chem, 2017):

Assays:
[1] = target: Cyclin-dependent kinase 7 (Homo sapiens) (UniProt P50613); experiment: Inhibition of CDK7 in human SKCO1 cells at 1 uM after 4 hrs using biotin labeled DLKPNNLLLDENGVLK probe by mass-spectrometric analysis relative to control; format: cell-based
[2] = target: Cyclin-dependent kinase 15 (Homo sapiens) (UniProt Q96Q40); experiment: Inhibition of PFTAIRE2 in human SKCO1 cells at 1 uM after 4 hrs using biotin labeled DLKPQNLLISHLGELK probe by mass-spectrometric analysis relative to control; format: cell-based
Outline: (§1)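 Live SK-CO-1 cells exposed to compound at 1 μM or DMSO for 4 h (KiNativ). Lysates then labeled with lysine-reactive ATP/ADP-biotin probe, and probe-labeled kinase peptides quantified by mass spectrometry. Percent inhibition of probe-dependent recovery calculated relative to DMSO-treated cells.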

[3] = target: Aurora kinase A (Homo sapiens) (UniProt O14965); experiment: Inhibition of AurA in human SKCO1 cells at 1 uM after 4 hrs using biotin labeled DIKPENLLLGSAGELK probe by mass-spectrometric analysis relative to control
[4] = target: Serine/threonine-protein kinase VRK2 (Homo sapiens) (UniProt Q86Y07); experiment: Inhibition of VRK2 in human SKCO1 cells at 1 uM after 4 hrs using biotin labeled MLDVLEYIHENEYVHGDIKAANLLLYK probe by mass-spectrometric analysis relative to control; format: cell-based; outline: as §1
[5] = target: T1, Serine/threonine-protein kinase TAO1 (Homo sapiens) (UniProt Q7L7X3); experiment: Inhibition of TAO1 in human SKCO1 cells at 1 uM after 4 hrs using biotin labeled DIKAGNILLTEPGQVK probe by mass-spectrometric analysis relative to control; format: cell-based; outline: as §1
T1 sequence (whole entry): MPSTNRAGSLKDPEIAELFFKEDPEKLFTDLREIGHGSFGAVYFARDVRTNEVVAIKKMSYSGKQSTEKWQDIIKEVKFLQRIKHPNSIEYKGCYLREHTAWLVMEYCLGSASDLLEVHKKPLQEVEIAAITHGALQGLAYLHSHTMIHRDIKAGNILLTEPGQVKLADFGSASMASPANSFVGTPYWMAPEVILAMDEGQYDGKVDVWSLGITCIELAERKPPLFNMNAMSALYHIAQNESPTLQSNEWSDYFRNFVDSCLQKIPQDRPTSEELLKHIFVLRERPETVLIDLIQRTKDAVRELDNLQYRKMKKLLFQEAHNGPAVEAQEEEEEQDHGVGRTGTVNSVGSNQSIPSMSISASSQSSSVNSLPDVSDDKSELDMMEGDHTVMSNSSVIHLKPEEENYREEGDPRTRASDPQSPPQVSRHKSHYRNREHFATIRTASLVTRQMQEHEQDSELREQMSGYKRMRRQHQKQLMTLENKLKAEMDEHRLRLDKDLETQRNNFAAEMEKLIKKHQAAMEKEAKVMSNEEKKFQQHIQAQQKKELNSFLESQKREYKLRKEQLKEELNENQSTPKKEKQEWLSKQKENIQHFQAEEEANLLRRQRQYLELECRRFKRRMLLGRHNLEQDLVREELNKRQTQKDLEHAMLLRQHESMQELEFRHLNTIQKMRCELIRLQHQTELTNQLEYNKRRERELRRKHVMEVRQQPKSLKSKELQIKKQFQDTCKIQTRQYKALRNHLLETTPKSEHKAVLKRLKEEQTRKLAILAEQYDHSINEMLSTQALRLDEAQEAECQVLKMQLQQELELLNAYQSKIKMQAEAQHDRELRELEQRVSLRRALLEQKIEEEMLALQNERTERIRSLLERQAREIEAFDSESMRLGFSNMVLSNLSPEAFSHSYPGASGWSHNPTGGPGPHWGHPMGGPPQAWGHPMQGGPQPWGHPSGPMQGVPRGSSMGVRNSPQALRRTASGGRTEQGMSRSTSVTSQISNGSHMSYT

[6] = target: T2, Mitogen-activated protein kinase kinase kinase 7 (Homo sapiens) (UniProt O43318); conditions: 1 uM
T2 sequence (whole entry): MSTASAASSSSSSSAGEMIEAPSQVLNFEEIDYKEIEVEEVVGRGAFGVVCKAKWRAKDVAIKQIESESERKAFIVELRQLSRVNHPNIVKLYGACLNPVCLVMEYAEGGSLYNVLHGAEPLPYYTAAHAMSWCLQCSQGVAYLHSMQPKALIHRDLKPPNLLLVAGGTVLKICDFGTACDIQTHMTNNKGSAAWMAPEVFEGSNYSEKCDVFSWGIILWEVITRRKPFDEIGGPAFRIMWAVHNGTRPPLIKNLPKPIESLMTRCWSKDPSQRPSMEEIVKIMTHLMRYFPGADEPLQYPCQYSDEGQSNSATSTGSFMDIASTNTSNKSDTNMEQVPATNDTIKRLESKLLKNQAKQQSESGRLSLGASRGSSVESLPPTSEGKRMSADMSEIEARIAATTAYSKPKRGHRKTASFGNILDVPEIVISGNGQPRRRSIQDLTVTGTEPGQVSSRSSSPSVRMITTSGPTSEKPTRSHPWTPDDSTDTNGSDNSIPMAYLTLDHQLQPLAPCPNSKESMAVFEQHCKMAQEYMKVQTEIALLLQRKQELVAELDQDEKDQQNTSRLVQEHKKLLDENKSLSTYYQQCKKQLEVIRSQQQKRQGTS

[7] = target: Mitogen-activated protein kinase kinase kinase 1 (Homo sapiens) (UniProt Q13233); experiment: Inhibition of MAP3K1 in human SKCO1 cells at 1 uM after 4 hrs using biotin labeled DVKGANLLIDSTGQR probe by mass-spectrometric analysis relative to control; format: cell-based
[8] = target: Phosphatidylinositol 4-kinase beta (Homo sapiens) (UniProt Q9UBF8); experiment: Inhibition of PI4KB in human SKCO1 cells at 1 uM after 4 hrs using biotin labeled VPHTQAVVLNSKDK probe by mass-spectrometric analysis relative to control; format: cell-based; outline: as §1
[9] = target: Serine/threonine-protein kinase PLK1 (Homo sapiens) (UniProt P53350); experiment: Inhibition of PLK1 in human SKCO1 cells at 1 uM after 4 hrs using biotin labeled CFEISDADTKEVFAGKIVPK probe by mass-spectrometric analysis relative to control; format: cell-based; outline: as §1
[10] = target: 5'-AMP-activated protein kinase catalytic subunit alpha-1 (Homo sapiens) (UniProt Q13131); experiment: Inhibition of AMPKa1 in human SKCO1 cells at 1 uM after 4 hrs using biotin labeled DLKPENVLLDAHMNAK probe by mass-spectrometric analysis relative to control; format: cell-based
Outline: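 Live SK-CO-1 cells were treated 4 h with compound at 1 μM or DMSO, then lysed. Lysates were labeled with a lysine-reactive ATP/ADP-biotin probe and analysed by mass spectrometry. Percent inhibition is the loss of probe-dependent recovery of the kinase peptide relative to DMSO.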

[11] = target: Serine/threonine-protein kinase Chk2 (Homo sapiens) (UniProt O96017); experiment: Inhibition of CHK2 in human SKCO1 cells at 1 uM after 4 hrs using biotin labeled DLKPENVLLSSQEEDCLIK probe by mass-spectrometric analysis relative to control; format: cell-based

Sequence of Serine/threonine-protein kinase VRK2 (Homo sapiens) (Q86Y07 whole entry): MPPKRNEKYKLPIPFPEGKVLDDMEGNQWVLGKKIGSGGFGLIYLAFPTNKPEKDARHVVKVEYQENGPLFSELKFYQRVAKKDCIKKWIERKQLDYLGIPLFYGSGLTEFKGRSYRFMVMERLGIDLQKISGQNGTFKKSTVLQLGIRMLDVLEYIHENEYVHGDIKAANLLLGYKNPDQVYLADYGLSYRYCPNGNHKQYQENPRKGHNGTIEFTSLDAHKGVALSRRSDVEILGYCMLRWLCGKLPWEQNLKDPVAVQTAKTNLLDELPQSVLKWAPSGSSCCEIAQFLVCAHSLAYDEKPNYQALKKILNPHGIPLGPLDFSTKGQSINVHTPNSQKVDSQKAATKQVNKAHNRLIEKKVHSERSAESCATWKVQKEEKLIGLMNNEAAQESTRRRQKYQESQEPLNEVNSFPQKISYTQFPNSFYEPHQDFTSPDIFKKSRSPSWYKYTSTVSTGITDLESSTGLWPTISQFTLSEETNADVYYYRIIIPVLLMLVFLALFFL
Sequence of Mitogen-activated protein kinase kinase kinase 1 (Homo sapiens) (Q13233 whole entry): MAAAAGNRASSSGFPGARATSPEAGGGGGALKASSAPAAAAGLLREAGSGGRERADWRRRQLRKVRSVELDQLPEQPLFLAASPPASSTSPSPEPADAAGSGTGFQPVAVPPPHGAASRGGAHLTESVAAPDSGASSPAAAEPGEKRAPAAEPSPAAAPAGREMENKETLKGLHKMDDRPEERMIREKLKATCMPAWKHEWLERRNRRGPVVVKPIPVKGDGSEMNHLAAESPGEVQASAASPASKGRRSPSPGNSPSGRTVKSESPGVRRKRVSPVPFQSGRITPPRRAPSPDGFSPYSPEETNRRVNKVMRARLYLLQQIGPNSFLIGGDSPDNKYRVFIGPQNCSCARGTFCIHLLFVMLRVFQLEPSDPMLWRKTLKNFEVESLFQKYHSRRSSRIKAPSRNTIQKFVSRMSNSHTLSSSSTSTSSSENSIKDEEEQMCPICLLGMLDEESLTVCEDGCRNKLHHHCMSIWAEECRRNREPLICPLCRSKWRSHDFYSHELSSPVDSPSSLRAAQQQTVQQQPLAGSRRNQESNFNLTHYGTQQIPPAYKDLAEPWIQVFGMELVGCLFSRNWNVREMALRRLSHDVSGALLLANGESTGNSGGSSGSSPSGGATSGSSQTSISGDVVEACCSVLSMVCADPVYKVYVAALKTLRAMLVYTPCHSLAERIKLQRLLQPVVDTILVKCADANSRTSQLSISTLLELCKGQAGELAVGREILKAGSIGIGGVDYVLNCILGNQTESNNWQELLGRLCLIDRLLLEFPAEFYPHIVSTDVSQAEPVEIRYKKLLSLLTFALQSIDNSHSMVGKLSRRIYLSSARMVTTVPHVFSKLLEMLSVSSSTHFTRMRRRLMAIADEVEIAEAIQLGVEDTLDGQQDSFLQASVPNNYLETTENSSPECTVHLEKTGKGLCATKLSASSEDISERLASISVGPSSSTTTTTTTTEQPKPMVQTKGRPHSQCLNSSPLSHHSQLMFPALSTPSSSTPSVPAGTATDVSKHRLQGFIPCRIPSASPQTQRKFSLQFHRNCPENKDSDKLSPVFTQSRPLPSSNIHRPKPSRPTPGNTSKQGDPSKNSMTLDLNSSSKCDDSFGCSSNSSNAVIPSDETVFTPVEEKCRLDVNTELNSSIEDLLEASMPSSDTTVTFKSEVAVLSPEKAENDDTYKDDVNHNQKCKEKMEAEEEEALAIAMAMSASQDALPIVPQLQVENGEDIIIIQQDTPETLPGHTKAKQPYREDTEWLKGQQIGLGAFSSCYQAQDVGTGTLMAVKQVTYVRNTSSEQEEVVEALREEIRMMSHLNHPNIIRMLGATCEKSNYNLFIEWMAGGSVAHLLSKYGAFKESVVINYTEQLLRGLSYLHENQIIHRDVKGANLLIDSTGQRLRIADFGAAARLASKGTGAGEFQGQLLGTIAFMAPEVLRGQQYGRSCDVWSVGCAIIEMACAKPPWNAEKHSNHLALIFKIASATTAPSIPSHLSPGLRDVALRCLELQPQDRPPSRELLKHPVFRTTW
Sequence of 5'-AMP-activated protein kinase catalytic subunit alpha-1 (Homo sapiens) (Q13131 whole entry, looked up): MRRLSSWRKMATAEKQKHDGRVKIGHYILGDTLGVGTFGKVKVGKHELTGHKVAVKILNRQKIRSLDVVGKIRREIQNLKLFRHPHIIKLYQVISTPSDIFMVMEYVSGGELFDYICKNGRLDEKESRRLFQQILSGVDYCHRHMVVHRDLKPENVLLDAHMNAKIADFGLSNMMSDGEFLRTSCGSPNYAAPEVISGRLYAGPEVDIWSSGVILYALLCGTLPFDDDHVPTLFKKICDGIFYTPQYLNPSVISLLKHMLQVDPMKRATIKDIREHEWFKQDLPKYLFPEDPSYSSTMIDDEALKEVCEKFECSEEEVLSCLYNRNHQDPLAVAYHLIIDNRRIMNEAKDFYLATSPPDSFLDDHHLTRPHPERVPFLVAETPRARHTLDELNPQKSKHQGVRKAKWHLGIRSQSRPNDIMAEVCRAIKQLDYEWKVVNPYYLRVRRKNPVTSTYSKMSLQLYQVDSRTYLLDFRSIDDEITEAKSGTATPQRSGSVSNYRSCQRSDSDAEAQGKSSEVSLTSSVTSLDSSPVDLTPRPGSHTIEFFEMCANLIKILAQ
Sequence of Serine/threonine-protein kinase PLK1 (Homo sapiens) (P53350 whole entry): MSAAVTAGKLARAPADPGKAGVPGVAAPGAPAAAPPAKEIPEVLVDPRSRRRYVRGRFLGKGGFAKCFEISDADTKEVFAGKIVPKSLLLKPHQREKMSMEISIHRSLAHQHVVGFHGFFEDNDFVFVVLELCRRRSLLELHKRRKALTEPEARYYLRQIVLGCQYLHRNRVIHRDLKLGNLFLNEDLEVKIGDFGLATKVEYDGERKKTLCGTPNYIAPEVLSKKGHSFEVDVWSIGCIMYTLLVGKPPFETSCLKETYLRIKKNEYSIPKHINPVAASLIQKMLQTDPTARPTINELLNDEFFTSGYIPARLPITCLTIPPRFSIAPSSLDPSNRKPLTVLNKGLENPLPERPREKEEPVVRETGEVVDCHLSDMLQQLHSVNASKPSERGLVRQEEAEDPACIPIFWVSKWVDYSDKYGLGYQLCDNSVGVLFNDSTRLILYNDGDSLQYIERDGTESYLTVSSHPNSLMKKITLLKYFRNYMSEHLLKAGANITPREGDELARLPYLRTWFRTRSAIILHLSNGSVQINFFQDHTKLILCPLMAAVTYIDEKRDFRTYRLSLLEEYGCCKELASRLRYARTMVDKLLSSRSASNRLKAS
Sequence of Phosphatidylinositol 4-kinase beta (Homo sapiens) (Q9UBF8 2-816 limits assumed): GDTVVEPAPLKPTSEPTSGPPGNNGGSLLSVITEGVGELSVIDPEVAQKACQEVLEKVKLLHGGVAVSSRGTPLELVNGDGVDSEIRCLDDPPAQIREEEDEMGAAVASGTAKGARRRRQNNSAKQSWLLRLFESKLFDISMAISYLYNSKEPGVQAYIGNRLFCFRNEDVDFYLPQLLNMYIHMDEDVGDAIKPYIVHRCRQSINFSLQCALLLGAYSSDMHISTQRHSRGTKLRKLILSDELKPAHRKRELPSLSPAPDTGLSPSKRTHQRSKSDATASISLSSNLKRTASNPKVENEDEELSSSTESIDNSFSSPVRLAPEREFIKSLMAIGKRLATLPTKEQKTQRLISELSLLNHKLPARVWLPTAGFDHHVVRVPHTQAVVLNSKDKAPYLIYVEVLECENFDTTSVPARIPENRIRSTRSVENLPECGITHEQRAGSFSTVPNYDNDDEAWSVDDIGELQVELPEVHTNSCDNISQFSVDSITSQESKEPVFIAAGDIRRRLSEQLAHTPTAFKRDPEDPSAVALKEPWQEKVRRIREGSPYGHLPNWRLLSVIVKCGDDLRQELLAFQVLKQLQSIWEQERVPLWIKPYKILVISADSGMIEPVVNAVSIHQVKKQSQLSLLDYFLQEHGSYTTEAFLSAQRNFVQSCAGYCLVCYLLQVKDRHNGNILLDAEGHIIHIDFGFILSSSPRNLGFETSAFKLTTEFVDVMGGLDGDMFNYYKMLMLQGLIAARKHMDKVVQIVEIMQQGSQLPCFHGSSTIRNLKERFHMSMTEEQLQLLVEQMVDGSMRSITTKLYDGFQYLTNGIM
Sequence of Cyclin-dependent kinase 7 (Homo sapiens) (P50613 whole entry): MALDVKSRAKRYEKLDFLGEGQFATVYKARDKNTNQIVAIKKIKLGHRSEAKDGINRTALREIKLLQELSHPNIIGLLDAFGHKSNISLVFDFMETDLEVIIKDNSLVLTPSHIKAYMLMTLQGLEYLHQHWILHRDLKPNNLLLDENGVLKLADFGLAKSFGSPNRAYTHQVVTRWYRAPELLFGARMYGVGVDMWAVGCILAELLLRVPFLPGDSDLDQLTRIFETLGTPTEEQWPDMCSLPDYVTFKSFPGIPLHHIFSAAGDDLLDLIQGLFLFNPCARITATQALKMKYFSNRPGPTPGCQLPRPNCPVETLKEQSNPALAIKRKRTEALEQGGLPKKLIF
Sequence of Cyclin-dependent kinase 15 (Homo sapiens) (Q96Q40 whole entry): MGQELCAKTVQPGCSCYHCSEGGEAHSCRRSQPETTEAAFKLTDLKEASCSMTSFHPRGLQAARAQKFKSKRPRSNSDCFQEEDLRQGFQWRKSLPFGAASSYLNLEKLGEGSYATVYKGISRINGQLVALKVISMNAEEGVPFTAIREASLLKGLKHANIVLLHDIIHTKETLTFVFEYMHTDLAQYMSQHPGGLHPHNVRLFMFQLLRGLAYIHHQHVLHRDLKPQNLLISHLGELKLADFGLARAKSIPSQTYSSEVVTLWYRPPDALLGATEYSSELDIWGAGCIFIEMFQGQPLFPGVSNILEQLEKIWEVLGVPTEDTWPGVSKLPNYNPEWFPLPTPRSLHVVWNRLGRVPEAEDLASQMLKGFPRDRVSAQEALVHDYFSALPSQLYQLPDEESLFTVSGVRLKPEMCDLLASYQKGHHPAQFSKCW

Row | Compound | inhibition [1] [%] | inhibition [2] [%] | inhibition [3] [%] | inhibition [4] [%] | inhibition [5] [%] | inhibition [6] [%] | inhibition [7] [%] | inhibition [8] [%] | inhibition [9] [%] | inhibition [10] [%] | inhibition [11] [%]
1 | COc1cc(O)c2c(c1)/C=C/C[C@H](O)[C@H](O)C(=O)/C=C\C[C@H](C)OC2=O | -3.7 | 31.8 | 56.3 | 20.4 | 39.4 | 90 | 51.4 | 21.8 | 61.5 | 33.6 | 12.6
2 | C=CC(=O)Nc1ccccc1Oc1nc(Nc2cnn(CCOC)c2)ncc1Cl | 9.5 | 22.8 | 48.4 | 3.6 | 9.6 | 31.2 | 59.7 | 27.2 | 59.9 | 0.2 | -6.3
3 | C=CC(=O)Nc1ccccc1Nc1nc(Nc2ccc(N3CCN(C)CC3)cc2)ncc1Cl | 31.5 | 41.5 | 89.1 | 10.3 | 13.1 | 90.3 | 78.5 | 14.7 | 54.6 | 76 | 8.5
